According to ChEMBL document CHEMBL4834396, “Molecular Recognition and Imaging of Human Telomeric G-Quadruplex DNA in Live Cells: A Systematic Advancement of Thiazole Orange Scaffold To Enhance Binding Specificity and Inhibition of Gene Expression” (J Med Chem, 2021):
pKd: −log10 of the molar value. Calls of active or inactive are those of the source. The calls are words filed in the database; no cut-off is given here.

What was measured:
Assay type in all cases: nucleic-acid assay
[1] = test system: Quadruplex DNA [UNDEFINED MUTATION]; experiment: Effect on confirmation of telomeric Htg24 G-quadruplex DNA A8G mutant (unknown origin) assessed as hybrid topology at 5 uM at pH 7.4 by circular dichroism analysis; conditions: Homo sapiens
Summary of the method: (§1)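 CD spectra recorded on G4-DNA and ligand, each at 5 μM, in 10 mM Tris-HCl, pH 7.4, with 60 mM KCl. Scan range 220–340 nm in a 1 mm quartz cuvette, 1 nm bandwidth and step, 0.5 s/point. Each spectrum is the average of three scans.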

Quadruplex DNA [2] = experiment: Binding affinity to telomeric Htg24 G-quadruplex DNA (unknown origin) assessed as fold increase in fluorescence signal at 5 uM under pH condition 7.4 by fluorescence method
Summary of the method: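 Ligand 5 μM with each nucleic acid at 15 μM in 10 mM Tris-HCl pH 7.4, 60 mM KCl; emission enhancement expressed as F/F0 against ligand without DNA.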

[3] = test system: Quadruplex DNA [UNDEFINED MUTATION]; experiment: Binding affinity to telomeric Htg24 G-quadruplex DNA G5C mutant (unknown origin) assessed as negative fluorescence signal at 5 uM under pH condition 7.4 by fluorescence titration analysis; conditions: Homo sapiens
Summary of the method: (§2)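 Ligand held at 5 μM and mixed with each Htg24 point mutant in Tris-HCl buffer containing 60 mM KCl, pH 7.4. Fluorescence was read, and the signal change was computed as (F mutant − F wild type)/F wild type.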

[4] = test system: Quadruplex DNA [UNDEFINED MUTATION]; experiment: Binding affinity to telomeric Htg24 G-quadruplex DNA G16C mutant (unknown origin) assessed as negative fluorescence signal at 5 uM under pH condition 7.4 by fluorescence titration analysis; conditions: Homo sapiens
Summary of the method: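 Ligand 5 μM mixed with wild-type or point-mutant Htg24 in Tris-HCl buffer with 60 mM KCl; signal change calculated as (F mutant − F wild type)/F wild type.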

Quadruplex DNA [5] = experiment: Binding affinity to c-myc promoter G-quadruplex DNA Pu27 (unknown origin) assessed as dissociation constant by isothermal titration calorimetric analysis
Summary of the method: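 ITC at 25 °C: DNA preannealed at 95 °C for 5 min, cooled and held at 4 °C overnight, in 25 mM KH2PO4, 60 mM KCl, pH 7.4, 0.5% DMSO. DNA 10 μM in cell, ligand 500 μM in syringe; 19 injections of 4 s, 150 s apart, 750 rpm stirring; blank heat subtracted before model fitting.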

[6] = test system: Quadruplex DNA [UNDEFINED MUTATION]; experiment: Binding affinity to telomeric Htg24 G-quadruplex DNA G21T mutant (unknown origin) assessed as strong fluorescence signal at 5 uM under pH condition 7.4 by fluorescence titration analysis; conditions: Homo sapiens; summary of the method: as §2
[7] = test system: Quadruplex DNA [UNDEFINED MUTATION]; experiment: Effect on confirmation of telomeric Htg24 G-quadruplex DNA G16C mutant (unknown origin) assessed as parallel topology at 5 uM at pH 7.4 by circular dichroism analysis; conditions: Homo sapiens; summary of the method: as §1

Activity [1]: Active
fold change (FC) (Quadruplex DNA [2]): 120
Activity [3]: Active
Activity [4]: Active
pKd (Quadruplex DNA [5]): 5.49
Activity [6]: Active
Activity [7]: Active
Structure (SMILES): CN(C)c1ccc(/C=C/c2cc(/C=C3\Sc4ccccc4N3CCCN3CCOCC3)c3ccccc3[n+]2C)cc1.[I-]
